The pKi is the negative decadic logarithm of the Ki, by convention in mol/L. The low end stands for a high Ki, the high end for a low Ki.

pKi: −log10 of the molar value. Where a SMILES comes first, the peptide text is derived from it.

The target in this experiment is Kappa-type opioid receptor (Homo sapiens, UniProt P41145). The experiment is described as follows: Displacement of [3H]U69593 from human kappa opioid receptor expressed in CHO-K1 cells incubated for 1 hr by 1450 microbeta scintillation counter analysis. In kind it is cell-based. In outline: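 Membranes from transiently KOR-transfected CHO-K1 cells (~2 µg/well) used in SPA with 3H-U69,593 (1 nM). Competitor ranged 1 pM–10 µM in 50 mM Tris-HCl pH 7.4, 5 mM MgCl2, 0.1% BSA. Incubated 1 h at room temperature with shaking. Nonspecific binding defined with 10 µM dynorphin A. Sigmoidal dose-response fit; at least three independent experiments in triplicate.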
Kappa-type opioid receptor, sequence (P41145 whole entry): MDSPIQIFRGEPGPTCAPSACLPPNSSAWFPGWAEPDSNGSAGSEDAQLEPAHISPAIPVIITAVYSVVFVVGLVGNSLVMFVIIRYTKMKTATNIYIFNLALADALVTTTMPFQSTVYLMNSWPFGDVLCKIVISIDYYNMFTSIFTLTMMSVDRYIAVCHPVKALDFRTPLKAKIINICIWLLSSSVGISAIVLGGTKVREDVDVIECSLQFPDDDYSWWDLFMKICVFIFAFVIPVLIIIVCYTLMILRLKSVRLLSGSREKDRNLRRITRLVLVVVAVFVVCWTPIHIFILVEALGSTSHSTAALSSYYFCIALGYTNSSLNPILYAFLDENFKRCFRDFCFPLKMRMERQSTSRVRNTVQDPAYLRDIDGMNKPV
A general note: Loss of bound radioactivity is the signal in a displacement assay; it reports binding, not function.
`CC[C@H](C)[C@H](NC(=O)[C@H](CCC(N)=O)NC(=O)[C@H](CCCCN)NC(=O)[C@H](CCCNC(=N)N)NC(=O)[C@@H]1CSSC[C@H](NC(=O)[C@@H](N)CC(N)=O)C(=O)N1)C(=O)N[C@H]1CSSC[C@@H](C(N)=O)NC1=O` (HELM PEPTIDE1{N.C.C.R.K.Q.I.C.C.[am]}$PEPTIDE1,PEPTIDE1,2:R3-3:R3|PEPTIDE1,PEPTIDE1,8:R3-9:R3$$$V2.0) had a pKi of 6.68. As for `N=C(N)NCCC[C@@H](NC(=O)[C@@H](CCCNC(=N)N)NC(=O)[C@@H]1CCCN1C(=O)c1ccccc1)C(=O)N[C@@H](Cc1ccccc1)C(=O)N[C@@H](CC1CCCCC1)C(=O)N[C@H]1CSSC[C@@H](C(N)=O)NC1=O`, the figure is 9.23. As for `C[C@H](NC(=O)[C@@H](CCCNC(=N)N)NC(=O)[C@@H](CCCNC(=N)N)NC(=O)[C@@H]1CCCN1C(=O)c1ccccc1)C(=O)N[C@@H](CC1CCCCC1)C(=O)N[C@H]1CSSC[C@@H](C(N)=O)NC1=O`, the figure is 9.54.

Compound `CC[C@H](C)[C@H](NC(=O)[C@H](CCC(N)=O)NC(=O)[C@H](CCCNC(=N)N)NC(=O)[C@H](CCCNC(N)=O)NC(=O)[C@@H]1CSSC[C@H](NC(=O)[C@@H](N)CC(N)=O)C(=O)N1)C(=O)N[C@H]1CSSC[C@@H](C(N)=O)NC1=O` (HELM PEPTIDE1{N.C.C.[Cit].R.Q.I.C.C.[am]}$PEPTIDE1,PEPTIDE1,2:R3-3:R3|PEPTIDE1,PEPTIDE1,8:R3-9:R3$$$V2.0) gave a negative-log Ki (pKi) of 6.66. `N=C(N)NCCC[C@@H](NC(=O)[C@@H](CCCNC(=N)N)NC(=O)[C@@H]1CCCN1C(=O)c1ccccc1)C(=O)N[C@@H](CCC(N)=O)C(=O)N[C@@H](CC1CCCCC1)C(=O)N[C@H]1CSSC[C@@H](C(=O)O)NC1=O` had a pKi of 5.67. As to `N=C(N)NCCC[C@@H](NC(=O)[C@@H](CCCNC(=N)N)NC(=O)[C@@H]1CCCN1C(=O)c1ccccc1)C(=O)N[C@@H](CCC(N)=O)C(=O)N[C@@H](CC1CCCCC1)C(=O)N1CCSSC[C@@H](C(N)=O)NC(=O)C1`, the pKi was 6.70. As for `N=C(N)NCCC[C@@H](NC(=O)[C@@H](CCCNC(=N)N)NC(=O)[C@@H]1CCCN1C(=O)c1ccccc1)C(=O)N[C@@H](CCCCN)C(=O)N[C@@H](CC1CCCCC1)C(=O)N[C@H]1CSSC[C@@H](C(N)=O)NC1=O`, the figure is 9.23; as for `N=C(N)NCCC[C@@H](NC(=O)c1cccc(Cl)c1)C(=O)N[C@H](CCCNC(=N)N)C(=O)N[C@@H](CCC(N)=O)C(=O)N[C@@H](CC1CCCCC1)C(=O)N[C@H]1CSSC[C@@H](C(N)=O)NC1=O`, 8.17; as for `N=C(N)NCCC[C@@H](NC(=O)[C@@H](CCCNC(=N)N)NC(=O)[C@@H]1CCCN1C(=O)c1ccccc1)C(=O)N[C@@H](CCC(N)=O)C(=O)N[C@@H](CC1CCCCC1)C(=O)N[C@H]1CSS[C@H]2C[C@@H](C(N)=O)N(C2)C1=O`, 6.68. The value for `N=C(N)NCCC[C@@H](NC(=O)[C@@H](CCCNC(=N)N)NC(=O)[C@@H]1CCCN1C(=O)c1ccccc1)C(=O)N[C@@H](CCC(N)=O)C(=O)N[C@@H](CC1CCCCC1)C(=O)N[C@H]1CC(=O)NC[C@@H](C(N)=O)NC1=O` was 6.63; that for `N=C(N)NCCC[C@@H](NC(=O)Cc1cccc(Cl)c1)C(=O)N[C@H](CCCNC(=N)N)C(=O)N[C@@H](CCC(N)=O)C(=O)N[C@@H](CC1CCCCC1)C(=O)N[C@H]1CSSC[C@@H](C(N)=O)NC1=O` was 8.68; that for `CC(C)C[C@H](NC(=O)[C@@H](CCCNC(=N)N)NC(=O)[C@@H](CCCNC(=N)N)NC(=O)[C@@H]1CCCN1C(=O)c1ccccc1)C(=O)N[C@@H](CC1CCCCC1)C(=O)N[C@H]1CSSC[C@@H](C(N)=O)NC1=O` was 8.85.

In turn, `CC[C@H](C)[C@@H]1NC(=O)[C@H](CCC(N)=O)NC(=O)[C@H](CCCNC(=N)N)NC(=O)[C@H](CCCNC(=N)N)NC(=O)[C@@H]2CSSC[C@@H](C(N)=O)NC(=O)[C@H](CSSC[C@H](NC(=O)[C@@H](N)CC(N)=O)C(=O)N2)NC1=O` (HELM PEPTIDE1{N.C.C.R.R.Q.I.C.C.[am]}$PEPTIDE1,PEPTIDE1,2:R3-8:R3|PEPTIDE1,PEPTIDE1,3:R3-9:R3$$$V2.0) had a pKi of 5.83. The value for `C[C@H](NC(=O)[C@H](CCC(N)=O)NC(=O)[C@H](CCCNC(=N)N)NC(=O)[C@H](CCCNC(=N)N)NC(=O)[C@@H]1CSSC[C@H](NC(=O)[C@@H](N)CC(N)=O)C(=O)N1)C(=O)N[C@H]1CSSC[C@@H](C(N)=O)NC1=O` (HELM PEPTIDE1{N.C.C.R.R.Q.A.C.C.[am]}$PEPTIDE1,PEPTIDE1,2:R3-3:R3|PEPTIDE1,PEPTIDE1,8:R3-9:R3$$$V2.0) was 5.61. As for `N=C(N)NCCC[C@@H](NC(=O)[C@@H](CCCNC(=N)N)NC(=O)[C@@H]1CCCN1C(=O)c1ccccc1)C(=O)N[C@@H](CC(=O)O)C(=O)N[C@@H](CC1CCCCC1)C(=O)N[C@H]1CSSC[C@@H](C(N)=O)NC1=O`, the figure is 7.99; as for `CC(C)C[C@H](NC(=O)[C@H](CCC(N)=O)NC(=O)[C@H](CCCNC(=N)N)NC(=O)[C@H](CCCNC(=N)N)NC(=O)[C@@H]1CSSC[C@H](NC(=O)[C@@H](N)CC(N)=O)C(=O)N1)C(=O)N[C@H]1CSSC[C@@H](C(N)=O)NC1=O` (HELM PEPTIDE1{N.C.C.R.R.Q.L.C.C.[am]}$PEPTIDE1,PEPTIDE1,2:R3-3:R3|PEPTIDE1,PEPTIDE1,8:R3-9:R3$$$V2.0), 7.62.

`N=C(N)NCCC[C@@H](NC(=O)c1cccc(Br)c1)C(=O)N[C@H](CCCNC(=N)N)C(=O)N[C@@H](CCC(N)=O)C(=O)N[C@@H](CC1CCCCC1)C(=O)N[C@H]1CSSC[C@@H](C(N)=O)NC1=O`: the negative logarithm of the Ki (pKi) is 8.28.

Regarding `N=C(N)NCCC[C@@H](NC(=O)[C@@H](CCCNC(=N)N)NC(=O)[C@@H]1CCCN1C(=O)c1ccccc1)C(=O)N[C@@H](CCC(N)=O)C(=O)N[C@@H](CC1CCCCC1)C(=O)N[C@H]1CSSCCN(CC(N)=O)C1=O`, the pKi was 6.33. As to `CC[C@H](C)[C@H](NC(=O)[C@H](CCC(N)=O)NC(=O)[C@H](Cc1c[nH]cn1)NC(=O)[C@H](CCCNC(=N)N)NC(=O)[C@@H]1CSSC[C@H](NC(=O)[C@@H](N)CC(N)=O)C(=O)N1)C(=O)N[C@H]1CSSC[C@@H](C(N)=O)NC1=O` (HELM PEPTIDE1{N.C.C.R.H.Q.I.C.C.[am]}$PEPTIDE1,PEPTIDE1,2:R3-3:R3|PEPTIDE1,PEPTIDE1,8:R3-9:R3$$$V2.0), the pKi was 7.07. `CC[C@H](C)[C@H](NC(=O)[C@H](CCC(N)=O)NC(=O)[C@H](CCCNC(=N)N)NC(=O)[C@H](CCCNC(=N)N)NC(=O)[C@@H]1CSSC[C@H](NC(=O)[C@@H](N)Cc2ccc(O)cc2)C(=O)N1)C(=O)N[C@H]1CSSC[C@@H](C(N)=O)NC1=O` (HELM PEPTIDE1{Y.C.C.R.R.Q.I.C.C.[am]}$PEPTIDE1,PEPTIDE1,2:R3-3:R3|PEPTIDE1,PEPTIDE1,8:R3-9:R3$$$V2.0) showed a pKi of 7.39.

As for `CC[C@H](C)[C@H](NC(=O)[C@H](C)NC(=O)[C@H](CCCNC(=N)N)NC(=O)[C@H](CCCNC(=N)N)NC(=O)[C@@H]1CSSC[C@H](NC(=O)[C@@H](N)CC(N)=O)C(=O)N1)C(=O)N[C@H]1CSSC[C@@H](C(N)=O)NC1=O` (HELM PEPTIDE1{N.C.C.R.R.A.I.C.C.[am]}$PEPTIDE1,PEPTIDE1,2:R3-3:R3|PEPTIDE1,PEPTIDE1,8:R3-9:R3$$$V2.0), the pKi was 6.88.

`N=C(N)NCCC[C@@H](NC(=O)[C@@H]1CCC(=O)N1)C(=O)N[C@H](CCCNC(=N)N)C(=O)N[C@@H](CCC(N)=O)C(=O)N[C@@H](CC1CCCCC1)C(=O)N[C@H]1CCSSCC[C@@H](C(N)=O)NC1=O` gave a pKi of 6.62. With `CC[C@H](C)[C@H](NC(=O)[C@H](CCC(N)=O)NC(=O)[C@H](CCCNC(=N)N)NC(=O)[C@H](CCCCN)NC(=O)[C@@H]1CSSC[C@H](NC(=O)[C@@H](N)CC(N)=O)C(=O)N1)C(=O)N[C@H]1CSSC[C@@H](C(N)=O)NC1=O` (HELM PEPTIDE1{N.C.C.K.R.Q.I.C.C.[am]}$PEPTIDE1,PEPTIDE1,2:R3-3:R3|PEPTIDE1,PEPTIDE1,8:R3-9:R3$$$V2.0), the pKi was 6.37. As for `CC[C@H](C)[C@H](NC(=O)[C@H](CCC(N)=O)NC(=O)[C@H](CCCNC(=N)N)NC(=O)[C@H](C)NC(=O)[C@@H]1CSSC[C@H](NC(=O)[C@@H](N)CC(N)=O)C(=O)N1)C(=O)N[C@H]1CSSC[C@@H](C(N)=O)NC1=O` (HELM PEPTIDE1{N.C.C.A.R.Q.I.C.C.[am]}$PEPTIDE1,PEPTIDE1,2:R3-3:R3|PEPTIDE1,PEPTIDE1,8:R3-9:R3$$$V2.0), the figure is 6.77. In turn, `CC[C@H](C)[C@@H]1NC(=O)[C@H](CCC(N)=O)NC(=O)[C@H](CCCNC(=N)N)NC(=O)[C@H](CCCNC(=N)N)NC(=O)[C@@H]2CSSC[C@H](NC1=O)C(=O)N[C@H](C(N)=O)CSSC[C@H](NC(=O)[C@@H](N)CC(N)=O)C(=O)N2` (HELM PEPTIDE1{N.C.C.R.R.Q.I.C.C.[am]}$PEPTIDE1,PEPTIDE1,2:R3-9:R3|PEPTIDE1,PEPTIDE1,3:R3-8:R3$$$V2.0) showed a pKi of 6.24. As for `CC[C@H](C)[C@H](NC(=O)[C@H](CCC(N)=O)NC(=O)[C@H](CCCNC(=N)N)NC(=O)[C@H](Cc1c[nH]cn1)NC(=O)[C@@H]1CSSC[C@H](NC(=O)[C@@H](N)CC(N)=O)C(=O)N1)C(=O)N[C@H]1CSSC[C@@H](C(N)=O)NC1=O` (HELM PEPTIDE1{N.C.C.H.R.Q.I.C.C.[am]}$PEPTIDE1,PEPTIDE1,2:R3-3:R3|PEPTIDE1,PEPTIDE1,8:R3-9:R3$$$V2.0), the figure is 6.86; as for `N=C(N)NCCC[C@H](NC(=O)[C@H](CCCNC(=N)N)NC(=O)[C@@H]1CSSC[C@H](NC(=O)[C@@H](N)CC(N)=O)C(=O)N1)C(=O)N[C@@H](CCC(N)=O)C(=O)N[C@@H](Cc1ccccc1)C(=O)N[C@H]1CSSC[C@@H](C(N)=O)NC1=O` (HELM PEPTIDE1{N.C.C.R.R.Q.F.C.C.[am]}$PEPTIDE1,PEPTIDE1,2:R3-3:R3|PEPTIDE1,PEPTIDE1,8:R3-9:R3$$$V2.0), 7.55. As for `CC[C@H](C)[C@H](NC(=O)[C@H](CCC(N)=O)NC(=O)[C@H](CCCNC(N)=O)NC(=O)[C@H](CCCNC(=N)N)NC(=O)[C@@H]1CSSC[C@H](NC(=O)[C@@H](N)CC(N)=O)C(=O)N1)C(=O)NC1CSSC[C@@H](C(N)=O)NC1=O` (single isomer, unassigned), the figure is 6.41.

The values are drawn from ChEMBL document CHEMBL5252514, “Conopeptide-Derived κ-Opioid Agonists (Conorphins): Potent, Selective, and Metabolic Stable Dynorphin A Mimetics with Antinociceptive Properties” (J Med Chem, 2016).
